Test results: paper PMC3182555 (Nature chemical biology, 2011)

Key:
β2-microglobulin (β2m) [1] = target: T1, β2-microglobulin (β2m) (Homo sapiens, UniProt P61769); test: ESI-IMS-MS of non-covalent complexes; format: biochemical
Method in brief: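 45 μM β2m at pH 2.5 with test compound (0–1125 μM), shaken at 600 rpm, 25 °C, 48 h, three or more replicates pooled. Spun at 16,300x g for 30 min. Supernatant run on SDS-PAGE, and bands quantified as percent soluble protein versus compound:β2m molar ratio. Binding: 38 μM β2m, 10 mM ammonium formate pH 2.5, 40 or 400 μM compound, 10% acetonitrile, ESI-IMS-MS at 70 V cone.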

β2-microglobulin (β2m) [2] = target: T1, β2-microglobulin (β2m); test: ESI-IMS-MS of non-covalent complexes; format: binding

T1 sequence (P61769 21-119): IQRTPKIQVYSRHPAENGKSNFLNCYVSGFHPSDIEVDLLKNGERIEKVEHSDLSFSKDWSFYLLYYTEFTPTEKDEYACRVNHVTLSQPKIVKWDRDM

Row | Compound | IC50 (β2-microglobulin (β2m) [1]) [µM] | ESI-IMS-MS of non-covalent complexes (β2-microglobulin (β2m) [2])
1 | CO[C@H]1/C=C/O[C@@]2(C)Oc3c(C)c(O)c4c(O)c(cc(O)c4c3C2=O)NC(=O)/C(C)=C\C=C\[C@H](C)[C@H](O)[C@@H](C)[C@@H](O)[C@@H](C)[C@H](OC(C)=O)[C@@H]1C [rifamycin SV] | ~300 | –
2 | CO[C@H]1/C=C/O[C@@]2(C)Oc3c(C)c(O)c4c(O)c(c5c(nc6cc(C)ccn65)c4c3C2=O)NC(=O)/C(C)=C\C=C\[C@H](C)[C@H](O)[C@@H](C)[C@@H](O)[C@@H](C)[C@H](OC(C)=O)[C@@H]1C [rifaximin] | – | Instead, only the most compact conformer shows binding to this ligand (Figure 4c).
